Assay results: ChEMBL document CHEMBL5376028, “Discovery of dual-action phenolic 4-arylidene-isoquinolinones with antioxidant and α-glucosidase inhibition activities” (RSC Med Chem, 2024)
Activity calls are given as the source filed them. The calls are words filed in the database; no cut-off is given here.

Assays:
Brain [1] = test: Antioxidant activity in Wistar rat brain homogenate assessed as inhibition of FeSO4-induced lipid peroxidation preincubated with compound for 30 mins followed by FeSO4 addition and measured after 1 hrs by TBARS assay; type: functional, tissue-based
Procedure, shortened: (§1)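 Whole brains of adult male Wistar rats (200–250 g) were homogenized 1/10 in PBS pH 7.4 and spun at 800 rcf. The supernatant was adjusted to 2.666 mg protein/mL and preincubated with EDTA and compound in DMSO for 30 min at 37 °C. FeSO₄ (final 10 μM) was added for 1 h at 37 °C. TBA/TCA reagent was added, then heating at 80 °C, and A540 was read against a TMP standard curve. Inhibition % was calculated versus the DMSO control; α-tocopherol served as the standard. IC₅₀ came from linear regression, mean ± SEM of three experiments.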

Brain [2] = test: Antioxidant activity in Wistar rat brain homogenate assessed as inhibition of FeSO4-induced lipid peroxidation by measuring TBARS scavenging activity at 100 uM preincubated with compound for 30 mins followed by FeSO4 addition and measured after 1 hrs by absorbance based microplate reader relative to control; type: functional, tissue-based; set-up: scale not given: the % may be the effect or the level left; settings: time 90.0 min; procedure, shortened: as §1
Alpha-glucosidase = Alpha-glucosidase (Saccharomyces cerevisiae S288c, UniProt P53341+P38158+P07265); test: Inhibition of Saccharomyces cerevisiae alpha-glucosidase using p-nitrophenyl-alpha-D-glucopyranoside as substrate pre-incubated for 10 mins followed by substrate addition and measured after 15 mins by absorbance based analysis; type: protein assay
[3] = Antioxidant activity assessed as DPPH radical scavenging activity at 100 uM incubated for 30 mins in dark by absorbance based analysis relative to control; type: functional
Procedure, shortened: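 The compound in DMSO was mixed with DPPH in EtOH (final 100 μM). It was incubated 30 min at 37 °C with stirring in the dark, and absorbance was read at 515 nm. Scavenging % = (C − E) × 100/C against the DPPH control.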

Mus musculus [4] = test: Anti-hyperglycemic activity in CDI mouse assessed as decrease in blood glucose level at 50 mg/kg preadministered with compound for 30 mins followed by sucrose administration and measured after 30 mins by oral sucrose tolerance test relative to control; type: functional; set-up: scale not given: the % may be the effect or the level left
Procedure, shortened: (§2)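 Sucrose 3 g kg⁻¹ given orally 30 min later. Caudal vein blood glucose measured by glucometer at 0, 0.5, 1, 1.5, 2 and 3 h; % variation of glycemia calculated relative to the 0 h level.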

[5] = target: T1, Alpha-glucosidase (Saccharomyces cerevisiae S288c) (UniProt P53341+P38158+P07265); test: Mixed type inhibition of Saccharomyces cerevisiae alpha-glucosidase using p-nitrophenyl-alpha-D-glucopyranoside as substrate at 1 to 2 times of IC50 pre-incubated for 10 mins followed by substrate addition and measured after 15 mins by Lineweaver-Burk plot analysis; type: protein assay; settings: time 25.0 min
Procedure, shortened: (§3)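 The same α-glucosidase protocol was used, with enzyme and inhibitor preincubated 10 min. Reactions were started with PNPG varied from 1 to 23.1 mM at 37 °C, quenched with […] and read at 405 nm. […] Mode was assigned from Lineweaver–Burk plots.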

Mus musculus [6] = test: Anti-hyperglycemic activity in CDI mouse assessed as reduction in glucose AUC at 50 mg/kg measured for 7 hrs by oral glucose tolerance test; type: functional, organism-based
Mus musculus [7] = test: Anti-hyperglycemic activity in CDI mouse assessed as reduction in blood glucose level at 50 mg/kg measured for 7 hrs by oral glucose tolerance test; type: functional, organism-based
[8] = target: T1, Alpha-glucosidase (Saccharomyces cerevisiae S288c); test: Non-competitive inhibition of Saccharomyces cerevisiae alpha-glucosidase using p-nitrophenyl-alpha-D-glucopyranoside as substrate at 1 to 2 times of IC50 pre-incubated for 10 mins followed by substrate addition and measured after 15 mins by Lineweaver-Burk plot analysis; type: protein assay; settings: time 25.0 min; procedure, shortened: as §3
COS-7 = test: Cytotoxicity against African green monkey COS-7 cells at 50 uM; type: toxicity, cell-based; settings: chlorocebus aethiops, cos-7, 50 µM
[9] = Toxicity in CDI mouse; settings: in vivo
Mus musculus [10] = test: Anti-hyperglycemic activity in CDI mouse assessed as reduction in blood glucose level at 100 mg/kg preadministered with compound for 30 mins followed by sucrose administration and measured upto 3 hrs by oral sucrose tolerance test relative to control; type: functional; set-up: scale not given: the % may be the effect or the level left; settings: time < 3.5 hrs; procedure, shortened: as §2
[11] = target: T1, Alpha-glucosidase (Saccharomyces cerevisiae S288c); test: Mixed type inhibition of Saccharomyces cerevisiae alpha-glucosidase using p-nitrophenyl-alpha-D-glucopyranoside as substrate at 0.5 to 1 times of IC50 pre-incubated for 10 mins followed by substrate addition and measured after 15 mins by Lineweaver-Burk plot analysis; type: protein assay; settings: time 25.0 min; procedure, shortened: as §3
Mus musculus [12] = test: Anti-hyperglycemic activity in CDI mouse assessed as blood glucose concentration at 50 mg/kg preadministered with compound for 30 mins followed by sucrose administration and measured after 3 hrs by oral sucrose tolerance test relative to control; type: functional; settings: time 3.5 hrs; procedure, shortened: as §2
Mus musculus [13] = test: Anti-hyperglycemic activity in CDI mouse assessed as reduction in blood glucose level preadministered with compound for 30 mins followed by sucrose administration and measured upto 3 hrs by oral sucrose tolerance test; type: functional, organism-based; settings: dose 50-100 mg/kg, time <= 3.5 hrs; procedure, shortened: as §2
[14] = Antioxidant activity assessed as hydroxyl radical scavenging activity by Electron Paramagnetic Resonance based spectrophotometric analysis; type: functional; settings: dose 3-106 µM
Procedure, shortened: (§4)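 Hydroxyl radicals came from a Fenton reaction: FeSO₄·7H₂O 20 μM (acid water, pH 2.5) plus H₂O₂ 200 μM, with DMPO 6000 μM spin trap in PBS pH 7.4. The compound in acetone was tested at final 106, 60, 10.66 and 3.3 μM. The DMPO–OH quartet was recorded by EPR (9.44 GHz, 8 mW, 0.1 mT modulation, 120 s sweep), and intensity was taken from the second-peak height.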

[15] = Antioxidant activity assessed as hydroxyl radical scavenging activity by measuring fluorescence intensity at 60 uM by Electron Paramagnetic Resonance based spectrophotometric analysis (reference value: 610 a.u.); type: functional
Procedure, shortened: (§5)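 Hydroxyl radicals generated by Fenton reaction: FeSO₄·7H₂O 20 μM (in acid water, pH 2.5) plus H₂O₂ 200 μM, with DMPO 6000 μM spin trap in PBS pH 7.4. Compound added in acetone at final 106, 60, 10.66 or 3.3 μM. The DMPO–OH quartet was recorded by EPR as the first derivative in a quartz flat cell, at 9.44 GHz, 8 mW microwave power, 0.1 mT modulation width. Intensity was taken as peak height of the second signal.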

[16] = Antioxidant activity assessed as hydroxyl radical scavenging activity by measuring fluorescence intensity at 3 uM by Electron Paramagnetic Resonance based spectrophotometric analysis (reference value: 610 a.u.); type: functional; procedure, shortened: as §5
[17] = Antioxidant activity assessed as hydroxyl radical scavenging activity by measuring fluorescence intensity at 106 uM by Electron Paramagnetic Resonance based spectrophotometric analysis (reference value: 610 a.u.); type: functional; procedure, shortened: as §5
[18] = Antioxidant activity assessed as reduction in hydroxyl concentration at 10 uM by Electron Paramagnetic Resonance based spectrophotometric analysis relative to control; type: functional; set-up: scale not given: the % may be the effect or the level left; procedure, shortened: as §4
[19] = Antioxidant activity assessed as inhibition of hydroxyl radical at 106 uM by Electron Paramagnetic Resonance based spectrophotometric analysis relative to control; type: functional; procedure, shortened: as §4
[20] = Antioxidant activity assessed as hydroxyl radical scavenging activity by measuring fluorescence intensity at 10 uM by Electron Paramagnetic Resonance based spectrophotometric analysis (reference value: 610 a.u.); type: functional; procedure, shortened: as §5
[21] = Rattus norvegicus, Wistar, Brain

COc1cc(/C=C2/C(=O)N(c3ccccc3)C(C(=O)NC3CCCCC3)c3ccccc32)ccc1O (stereo not given)
IC50 (Brain [1]; [21]): 19.2 µM
Activity (Brain [2]): 95.5%
IC50 (Alpha-glucosidase): 50.5 µM
Activity [3]: 66.8%

COc1cc(/C=C2/C(=O)N(c3ccc(C(C)C)cc3)C(C(=O)NC3CCCCC3)c3ccccc32)ccc1O (stereo not given)
Activity (Mus musculus [4]; time 60 min, 1 h): 17%
IC50 (Brain [1]; [21]): 17.2 µM
Activity (Brain [2]): 95.7%
IC50 (Alpha-glucosidase): 14.8 µM
Activity [3]: 68%
inhibition [5]: Active

COc1cc(/C=C2/C(=O)N(c3ccc(C(F)(F)F)cc3)C(C(=O)NC3CCCCC3)c3ccccc32)ccc1O (stereo not given)
Activity (Mus musculus [6]): inactive
Activity (Mus musculus [7]): inactive
Activity (Mus musculus [4]; time 60 min, 1 h): 26%
inhibition [8]: Active
Activity (Brain [2]): 64.3%
IC50 (Alpha-glucosidase): 13.7 µM
Activity (COS-7): Non-Toxic
Activity [3]: 65.9%
Activity [9]: Non-Toxic

CC(C)c1ccc(N2C(=O)/C(=C/c3ccccc3)c3ccccc3C2C(=O)NC(C)(C)C)cc1 (stereo not given)
Activity (Brain [2]): 6.1%
IC50 (Alpha-glucosidase): 50.6 µM
Activity [3]: 0%

COc1cc(/C=C2/C(=O)N(c3ccc(C(C)C)cc3)C(C(=O)NC(C)(C)C)c3ccccc32)ccc1O (stereo not given)
Activity (Brain [2]): 92.4%
IC50 (Alpha-glucosidase): 68 µM
Activity [3]: 67.3%

COc1cc(/C=C2/C(=O)N(c3ccc(C)cc3)C(C(=O)NC3CCCCC3)c3ccccc32)ccc1O (stereo not given)
Activity (Mus musculus [6]): inactive
Activity (Mus musculus [7]): inactive
Activity (Mus musculus [4]; time 60.0 min): Active
Activity (Mus musculus [10]): 41%
Activity (Brain [2]): 70.7%
IC50 (Alpha-glucosidase): 30.2 µM
inhibition [11]: Active
Activity (Mus musculus [12]): 20%
Activity (COS-7): Non-Toxic
Activity [3]: 72.7%
Activity [9]: Non-Toxic
Activity (Mus musculus [13]): Dose-Dependent Effect

O=c1c(O)c(-c2ccc(O)c(O)c2)oc2cc(O)cc(O)c12
Activity (Brain [2]): 95.7%
Activity [3]: 97.9%

COc1cc(/C=C2/C(=O)N(c3ccc(C(C)C)cc3)C(C(=O)NC(C)(C)C)c3ccccc32)cc(OC)c1O (stereo not given)
IC50 (Brain [1]; [21]): 2.4 µM
Activity (Brain [2]): 96.8%
IC50 (Alpha-glucosidase): > 100 µM
Activity [3]: 37.6%

COc1cc(/C=C2/C(=O)N(Cc3ccccc3)C(C(=O)NC3CCCCC3)c3ccccc32)ccc1O (stereo not given)
Activity (Brain [2]): 93.1%
IC50 (Alpha-glucosidase): 50.1 µM
Activity [3]: 77.1%

COc1ccc2c(c1)/C(=C\c1ccc(O)c(OC)c1)C(=O)N(c1ccc(C(C)C)cc1)C2C(=O)NC(C)(C)C (stereo not given)
IC50 (Brain [1]; [21]): 11.3 µM
Activity (Brain [2]): 95.4%
IC50 (Alpha-glucosidase): 31.5 µM
Activity [3]: 69.2%

COc1cc(/C=C2/C(=O)N(c3ccc(C(F)(F)F)cc3)C(C(=O)NC3CCCCC3)c3ccccc32)cc(OC)c1O (stereo not given)
Activity (Mus musculus [4]; time 60.0 min): Active
IC50 (Brain [1]; [21]): 1.6 µM
Activity (Brain [2]): 99.4%
IC50 (Alpha-glucosidase): > 100 µM
Activity [3]: 89.9%

COc1cc(/C=C2/C(=O)N(c3ccccc3)C(C(=O)NC3CCCCC3)c3ccccc32)cc(OC)c1O (stereo not given)
IC50 (Brain [1]; [21]): 4.8 µM
Activity (Brain [2]): 97.8%
IC50 (Alpha-glucosidase): 60.1 µM
Activity [3]: 40.6%

COc1cc(/C=C2/C(=O)N(c3ccc(O)cc3)C(C(=O)NC3CCCCC3)c3ccccc32)cc(OC)c1O (stereo not given)
IC50 (Brain [1]; [21]): 9.8 µM
Activity (Brain [2]): 98%
IC50 (Alpha-glucosidase): > 100 µM
Activity [3]: 33.1%

COc1cc(/C=C2/C(=O)N(c3ccc(C(C)C)cc3)C(C(=O)NC3CCCCC3)c3ccccc32)cc(OC)c1O (stereo not given)
Activity [14]: Dose-Dependent Effect
Activity (Mus musculus [4]; time 60.0 min): Active
Activity (Mus musculus [10]): 54%
IC50 (Brain [1]; [21]): 1.4 µM
Activity (Brain [2]): 97.7%
IC50 (Alpha-glucosidase): 33.1 µM
Flu intensity [15]: 256 a.u.
Activity (Mus musculus [12]): 29%
Activity [3]: 35.4%
Flu intensity [16]: 464 a.u.
Flu intensity [17]: 150 a.u.
Activity [18]: 25%
inhibition [19]: 76%
Flu intensity [20]: 412 a.u.
Activity (Mus musculus [13]): Dose-Dependent Effect

COc1cc(/C=C2/C(=O)N(c3ccc(O)cc3)C(C(=O)NC3CCCCC3)c3ccccc32)ccc1O (stereo not given)
IC50 (Brain [1]; [21]): 22.7 µM
Activity (Brain [2]): 96.4%
IC50 (Alpha-glucosidase): 92.8 µM
Activity [3]: 72.2%

VITAMIN E [listing 1 of 2 here]
IC50 (Brain [1]): 6.8 µM

COc1cc(/C=C2/C(=O)N(c3ccc(C)cc3)C(C(=O)NC3CCCCC3)c3ccccc32)cc(OC)c1O (stereo not given)
IC50 (Brain [1]; [21]): 3.5 µM
Activity (Brain [2]): 96.5%
IC50 (Alpha-glucosidase): 44.4 µM
Activity [3]: 37.5%

COc1cc(/C=C2/C(=O)N(Cc3ccccc3)C(C(=O)NC3CCCCC3)c3ccccc32)cc(OC)c1O (stereo not given)
IC50 (Brain [1]; [21]): 2.2 µM
Activity (Brain [2]): 96.8%
IC50 (Alpha-glucosidase): 61.3 µM
Activity [3]: 36.2%

COc1cc(/C=C2/C(=O)N(c3ccc(F)cc3)C(C(=O)NC3CCCCC3)c3ccccc32)cc(OC)c1O (stereo not given)
IC50 (Brain [1]; [21]): 2.9 µM
Activity (Brain [2]): 96.8%
IC50 (Alpha-glucosidase): 57.2 µM
Activity [3]: 36.1%

VITAMIN E [listing 2 of 2 here]
Activity (Brain [2]): 79.1%
Activity [3]: 87.4%

COc1cc(/C=C2/C(=O)N(c3ccc(F)cc3)C(C(=O)NC3CCCCC3)c3ccccc32)ccc1O (stereo not given)
Activity (Brain [2]): 90.5%
IC50 (Alpha-glucosidase): 52.5 µM
Activity [3]: 67.3%
